The values below come from ChEMBL document CHEMBL3792315, “Potent, Selective, and CNS-Penetrant Tetrasubstituted Cyclopropane Class IIa Histone Deacetylase (HDAC) Inhibitors” (ACS Med Chem Lett, 2016).

Bounds are passed on as bounds.

The nature of series [1]: Apparent permeability across apical to basolateral side in MDCK cells expressing MDR1. It is filed as ADME, cell-based, Canis lupus familiaris. To be noted: dog.
The test system of series [2] is Brain. Briefly: Dose normalized Cmax in C57Bl/6 mouse brain at 10 mg/kg, po. The format is ADME, organism-based. As to conditions: in vivo. In a few lines:
(§1)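 A single 10 mg/kg oral gavage dose was given to fed male C57Bl/6 mice. Concentrations were measured in plasma, brain and muscle to derive Cmax, Tmax and AUC, with Cmax and AUC normalised to dose.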

Series [3] deals with Muscle tissue. Put plainly: Dose normalized Cmax in C57Bl/6 mouse muscle at 10 mg/kg, po. It is filed as ADME, organism-based. As to conditions: in vivo. A digest of the protocol: as §1
The nature of series [4]: Volume of distribution at steady state in C57Bl/6 mouse plasma at 2.5 mg/kg, iv. As to conditions: read-out: Vdss. The format is ADME, organism-based. In a few lines: (§2)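 Fed male C57Bl/6 mice were dosed intravenously, and plasma was sampled to derive half-life, plasma clearance and steady-state volume of distribution. The iv dose differed per compound (5, 1 or 2.5 mg/kg).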

The subject of series [5] is Brain. Briefly: Dose normalized AUC in C57Bl/6 mouse brain at 10 mg/kg, po. As to conditions: in vivo. It is filed as ADME, organism-based. A digest of the protocol: as §1
Series [6] deals with Muscle tissue. Briefly: Dose normalized AUC in C57Bl/6 mouse muscle at 10 mg/kg, po. It is filed as ADME, organism-based. To be noted: in vivo. In a few lines: as §1
Series [7] is described as follows: Tmax in C57Bl/6 mouse plasma at 10 mg/kg, po. The format is ADME, organism-based. In a few lines: as §1
A short description of series [8]: Oral bioavailability in C57Bl/6 mouse plasma at 10 mg/kg. The format is ADME, organism-based.
The subject of series [9] is Plasma. Briefly: Dose normalized Cmax in C57Bl/6 mouse plasma at 10 mg/kg, po. The format is ADME, organism-based. To be noted: in vivo. In a few lines: as §1
Series [10] is described as follows: Tmax in C57Bl/6 mouse muscle at 10 mg/kg, po. The format is ADME, organism-based, Muscle tissue. In a few lines: as §1
For series [11], the system named is Plasma. Put plainly: Dose normalized AUC in C57Bl/6 mouse plasma at 10 mg/kg, po. It is filed as ADME, organism-based. As to conditions: in vivo. A digest of the protocol:
as §1

Series [12] in a line: Tmax in C57Bl/6 mouse brain at 10 mg/kg, po. The format is ADME, organism-based. A digest of the protocol:
as §1

A short description of series [13]: Volume of distribution at steady state in C57Bl/6 mouse plasma at 1 mg/kg, iv. The format is ADME, organism-based. To be noted: read-out: Vdss. In a few lines:
as §2

A short description of series [14]: Volume of distribution at steady state in C57Bl/6 mouse plasma at 5 mg/kg, iv. It is filed as ADME, organism-based. To be noted: read-out: Vdss. A digest of the protocol:
as §2

Regarding `Cc1cnc(-c2ccc([C@@H]3[C@@H](c4ccccc4)[C@@]3(C)C(=O)NO)cc2)nc1`, in series [1], the Papp A→B was 39.1 ×10⁻⁶ cm/s.

For `O=C(NO)[C@]1(F)[C@H](c2ccccc2)[C@H]1c1ccc(-c2cnco2)cc1`, the Papp A→B in [1] came out at 48.7 ×10⁻⁶ cm/s.

Consider `O=C(NO)[C@]1(F)[C@H](c2ccccc2)[C@H]1c1ccc(-c2ncc(OC(F)F)cn2)cc1`, for which the Cmax/dose turned out to be 120 nM·kg/mg in [2], 56 nM·kg/mg in series [3] and 150 nM·kg/mg in [9]. In [4], the Vd was determined as 10 L/kg. For the same compound, the AUC/dose was found to be 580 nM·kg·h/mg in [5], 300 nM·kg·h/mg in [6] and 660 nM·kg·h/mg in series [11]. Moreover, the results for the Tmax in series [7], in series [10] and in series [12] were 15 min, 30 min and 60 min, respectively. For the same compound, the bioavailability in series [8] stood at 100%. Further, the Papp A→B in [1] was 19.2 ×10⁻⁶ cm/s.

As to `O=C(NO)[C@]1(F)[C@H](c2ccccc2)[C@H]1c1ccc(-c2ncc(F)cn2)cc1`, the Cmax/dose is 780 nM·kg/mg in [2], 290 nM·kg/mg in [3] and 180 nM·kg/mg in [9]. The values for the AUC/dose in [5], in series [6] and in series [11] were 1900 nM·kg·h/mg, 640 nM·kg·h/mg and 480 nM·kg·h/mg, respectively. The Tmax in series [7] turned out to be 15 min; in series [10], 30 min; in series [12], 30 min. The Vd in series [13] turned out to be 5.1 L/kg. In series [8], this compound gave a bioavailability of 79%. Also, the Papp A→B in series [1] worked out at 41.8 ×10⁻⁶ cm/s.

For `Cc1cnc(-c2ccc([C@H]3[C@H](C(=O)NO)[C@@H]3c3ccccc3)cc2)nc1`, the Papp A→B in series [1] worked out at 37.5 ×10⁻⁶ cm/s.

For `O=C(NO)[C@@H]1[C@H](c2ccccc2)[C@H]1c1ccc(-c2ncc(Cl)cn2)cc1`, in series [1], the apical-to-basolateral permeability (Papp A→B) is 38 ×10⁻⁶ cm/s.

Turning to `Cc1cnc(-c2ccc([C@@H]3[C@@H](c4ccccc4)[C@@]3(F)C(=O)NO)cc2)nc1`, the Papp A→B in [1] was found to be 36.9 ×10⁻⁶ cm/s.

`O=C(NO)[C@@H]1[C@H](c2ccccc2)[C@H]1c1ccc(-c2nccc(C(F)(F)F)n2)cc1`: the Papp A→B in series [1] was 11.4 ×10⁻⁶ cm/s.

`O=C(NO)[C@@H]1[C@H](c2ccccc2)[C@H]1c1ccc(-c2ncc(OC(F)F)cn2)cc1`: in series [1], the Papp A→B turned out to be 12.9 ×10⁻⁶ cm/s.

Consider `O=C(NO)[C@@H]1[C@H](c2ccccc2)[C@H]1c1ccc(-c2ncc(F)cn2)cc1`, for which the figures for the Cmax/dose in series [2], in series [3] and in [9] were 570 nM·kg/mg, 320 nM·kg/mg and 97 nM·kg/mg, respectively. In addition, the AUC/dose in [5] was determined as 830 nM·kg·h/mg; in series [6], 330 nM·kg·h/mg; in [11], 110 nM·kg·h/mg. Further, the Tmax in series [7], in [10] and in series [12] was 30 min throughout. The same compound gave a bioavailability in series [8] of 100%. In series [14], the Vd is 4.1 L/kg.

For the compound `O=C(NO)[C@]1(F)[C@H](c2ccccc2)[C@H]1c1ccc(-c2ncc(Cl)cn2)cc1`, the Papp A→B in series [1] is less than 1 ×10⁻⁶ cm/s.

For `O=C(NO)[C@]1(F)[C@H](c2ccccc2)[C@H]1c1ccc(-c2nccc(C(F)(F)F)n2)cc1`, the Papp A→B in series [1] is 7 ×10⁻⁶ cm/s.

As usually defined, the Papp A→B is the apparent permeability from the apical to the basolateral side of a cell layer. In general, Tmax refers to the time from dosing to the highest level. Broadly, the bioavailability is dose-corrected exposure relative to a reference, in per cent. Read a low bioavailability as poor availability.
